Consider 26 compounds from ChEMBL document CHEMBL4732051, “The discovery of potent small molecule activators of human STING” (Eur J Med Chem, 2021).

T1 sequence (Q86WV6 whole entry): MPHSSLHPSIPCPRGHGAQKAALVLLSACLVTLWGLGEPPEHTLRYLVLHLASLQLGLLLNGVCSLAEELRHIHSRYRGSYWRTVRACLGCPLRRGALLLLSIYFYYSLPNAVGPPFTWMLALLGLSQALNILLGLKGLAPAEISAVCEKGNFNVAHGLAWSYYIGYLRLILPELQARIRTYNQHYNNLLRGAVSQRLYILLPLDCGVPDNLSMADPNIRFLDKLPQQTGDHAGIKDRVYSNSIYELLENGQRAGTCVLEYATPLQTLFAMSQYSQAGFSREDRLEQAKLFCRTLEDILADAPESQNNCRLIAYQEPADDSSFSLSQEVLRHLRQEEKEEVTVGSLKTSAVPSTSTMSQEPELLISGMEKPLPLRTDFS

The first assay addresses T1, Stimulator of interferon genes protein (Homo sapiens, UniProt Q86WV6). The assay can be described thus: Activation of wild-type human STING expressed in HEK293T cells assessed as IRF3 reporter activation at 1 uM measured after 20 hrs by luciferase reporter gene assay. Type of assay: cell-based.
Details: not given
In short, it runs like this: (§1)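 HEK293T-hSTING cells carrying a secreted luciferase reporter under an IRF-inducible promoter, made by blasticidin selection and clonal selection; parental HEK293T-luciferase cells as control. 5 x 10^5 cells per well treated at a single concentration. Supernatant luciferase read after 20 h by Quanti-Luc, as % activation relative to a positive-control agonist.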
Turning to `O=C(NCc1c(F)cc(F)cc1F)c1ccc2c(n1)N(Cc1cc(F)cc(F)c1)C(=O)CC2`, the Activity worked out at 5%.

Consider `CC1Oc2ncc(C(=O)NCc3c(F)cc(F)cc3F)cc2N(Cc2cc(F)cc(F)c2)C1=O` (racemic), for which the Activity came to 6%.

As for `O=C(NCc1c(F)cc(F)cc1F)c1cnc2c(c1)N(Cc1cc(F)cc(F)c1)C(=O)CO2`, the Activity was determined as 3%.

Regarding `COC1(C)C(=O)N(Cc2c(F)cccc2Cl)c2cc(C(=O)NCc3c(F)cc(F)cc3F)ccc21` (racemic), the Activity came out at 20%.

Still in this assay, the particulars now being: filed as activator.
Regarding `CC1Oc2ccc(C(=O)NCc3c(F)cc(F)cc3F)cc2N(Cc2cc(F)cc(F)c2)C1=O` (racemic), the Activity is 95%.

Consider `CC1Cc2ccc(C(=O)NCc3c(F)cc(F)cc3F)cc2N(Cc2cc(F)cc(F)c2)S1(=O)=O` (racemic), for which the Activity was determined as 40%.

Take `CC1(C#N)C(=O)N(Cc2c(F)cccc2Cl)c2cc(C(=O)NCc3c(F)cc(F)cc3F)ccc21` (racemic): the Activity worked out at 102%.

In the case of `CC1(C)C(=O)N(Cc2ccccc2F)c2cc(C(=O)NCc3c(F)cc(F)cc3F)ccc21`, the Activity was determined as 116%.

In the case of `O=C(NCc1c(F)cc(F)cc1F)c1ccc2c(c1)N(Cc1c(F)cccc1Cl)C(=O)CC2`, the Activity was 107%.

Turning to `CC1Cc2ccc(C(=O)NCc3c(F)cc(F)cc3F)cc2N(Cc2c(F)cccc2Cl)C1=O` (racemic), the Activity was determined as 92%.

Take `CC1(C)CC(=O)N(Cc2cc(F)cc(F)c2)c2cc(C(=O)NCc3c(F)cc(F)cc3F)ccc21`: the Activity was determined as 102%.

The target in a further assay is T1, Stimulator of interferon genes protein. The assay can be described thus: Activation of wild-type human STING expressed in HEK293T cells assessed as IRF3 reporter activation at 10 uM measured after 20 hrs by luciferase reporter gene assay. The format is cell-based.
Details: not given
In short, it runs like this:
as §1
As for `O=C(NCc1ccco1)c1ccc2ccn(Cc3ccccc3)c2c1`, the Activity is -1%.

On to `CN1C(=O)C(C)(Cc2ccccc2)c2cc(C(=O)NCc3ccco3)ccc21` (stereo unspecified), for which the Activity was -1%.

Consider `O=C(NCc1c(F)cc(F)cc1F)c1ccc2c(c1)N(C(=O)c1c(F)cccc1Cl)CCO2`, for which the Activity was 26%.

As to `O=C(NCc1ccco1)c1ccc2c(c1)N(Cc1ccccc1)C(=O)CS2`, the Activity worked out at 27%.

In the case of `O=C(NCc1ccco1)c1ccc2[nH]c(=O)n(Cc3ccccc3)c(=O)c2c1`, the Activity came to 0%.

Consider `O=C(NCc1ccco1)c1ccc2c(c1)N(Cc1ccccc1)C(=O)CCO2`, for which the Activity is -1%.

As for `O=C(NCc1ccco1)c1ccc2c(c1)N(Cc1c(F)cccc1Cl)C(=O)CO2`, the Activity was determined as 30%.

In the case of `O=C(NCc1ccco1)c1ccc2c(c1)N(Cc1c(F)cccc1Cl)C(=O)C21CC1`, the Activity is 6%.

Consider `O=C(NCc1ccco1)c1ccc2[nH]c(=O)n(Cc3ccccc3Cl)c2c1`, for which the Activity was -1%.

The assay is the same for the next values; noted with them: filed as activator.
In the case of `O=C(NCc1c(F)cc(F)cc1F)c1cnc2c(c1)N(Cc1cc(F)cc(F)c1)C(=O)CC2`, the Activity was found to be 58%.

In the case of `CC1(C)C(=O)N(Cc2ccccc2F)c2cc(C(=O)NCc3ccco3)ccc21`, the Activity came to 73%.

Turning to `O=C(NCc1ccco1)c1ccc2c(c1)N(Cc1c(F)cccc1Cl)C(=O)CC2`, the Activity turned out to be 105%.

For a further assay the target is unchanged. The assay can be described thus: Activation of wild-type human STING expressed in HEK293T cells assessed as IRF3 reporter activation at 20 uM measured after 20 hrs by luciferase reporter gene assay. The following applies: filed as activator. Type of assay: cell-based. In short, it runs like this:
as §1
Regarding `CC1(O)C(=O)N(Cc2c(F)cccc2Cl)c2cc(C(=O)NCc3c(F)cc(F)cc3F)ccc21` (racemic), the Activity stood at 67%.

The target is the same in the next assay. Nature of the assay: Activation of wild-type human STING expressed in HEK293T cells assessed as IRF3 reporter activation at 50 uM measured after 20 hrs by luciferase reporter gene assay.
Details: not given
Type of assay: cell-based. In short, it runs like this: as §1
Take `O=C(NCc1ccco1)c1ccc2c(c1)N(Cc1ccccc1F)C(=O)C2=O`: the Activity is 0%.

The target is the same in another assay. The assay can be described thus: Activation of wild-type human STING expressed in HEK293T cells assessed as IRF3 reporter activation at 100 uM measured after 20 hrs by luciferase reporter gene assay. The format is cell-based.
Details: not given
In short, it runs like this:
as §1
For the compound `O=C(NCc1ccco1)c1ccc2c(c1)N(Cc1c(F)cccc1Cl)C(=O)C[S+]2[O-]` (stereo unspecified), the Activity is 7%.
